The target of assay [1] is Leukotriene B4 receptor (Homo sapiens, UniProt Q9NPC1+Q15722). In words: Inhibition of binding of [3H]LTB4 (1 nM) to intact human polymorphonuclear leukocytes (PMNs). The gist of the method:
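Intact donor PMNs (10^6 cells) in Ca2+/Mg2+-free HBSS with 5 mM HEPES, incubated 20 min at 4 °C with 1 nM [3H]LTB4 (7.4 TBq/mmol), with or without competitors at various concentrations. Bound label measured by filtration. […] Screening at 10 μM.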

For assay [2], the species on record is Homo sapiens. As to the kind of experiment: (§1) Inhibition of LTB4 induced chemotaxis of isolated human PMNs. The assay is classed as functional. An outline of the steps:
(§2)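 Human PMNs from healthy donors' heparinized blood, isolated by dextran sedimentation, Ficoll and hypotonic lysis. Cells labeled with 51Cr (1 μCi/10^6 cells, 1 h, 37 °C), resuspended at 10^7 cells/mL in Hank's buffer with 1% BSA. LTB4 plus competitors in lower Boyden–Keller chamber, two 3 μm cellulose nitrate filters, 150 min at 37 °C, 5% CO2. Lower-filter radioactivity counted, expressed as percent of control. pKB from n experiments.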

Assay [3] can be described thus: as §1. Type of assay: functional. An outline of the steps:
as §2

Structures are written as SMILES.

For orientation: IC50 means the point on the concentration scale where inhibition reaches its midpoint. For `O=C([O-])C[C@@]1(O)CCC[C@H](/C=C/C(O)CCCCc2ccccc2)C1.[Na+]` (stereo in doubt; 3c), the IC50 in assay [1] is greater than 10 µM. Usually pKB stands for −log10 of the KB, conventionally taken in molar units. In turn, `CCCCCCCCC(O)/C=C/[C@H]1CCC[C@@](O)(CC(=O)[O-])C1.[Na+]` (stereo in doubt; 4b) had a pKB in assay [2] of 6.42. Besides, in assay [1], the IC50 is 0.9 µM. In assay [1], `CCCCCC(O)/C=C/[C@H]1CCC[C@@](O)(CC(=O)[O-])C1.[Na+]` (stereo in doubt; 2a) had an IC50 greater than 10 µM.

In assay [1], `O=C([O-])C[C@]1(O)CCC[C@H](/C=C/C(=O)CCCCc2ccccc2)C1.[Na+]` came in with an IC50 greater than 10 µM.

On to `O=C([O-])C[C@@H]1CCC[C@H](CCC(O)CCCCc2ccccc2)C1.[Na+]` (some centres undefined), for which the IC50 in assay [1] turned out to be 2.6 µM. Same read-out and setting: as for `CN(C)C(=O)C[C@]1(O)CCC[C@H](/C=C/C(F)CCCCc2ccccc2)C1` (stereo in doubt; 16b), the figure is 6.5 µM; as for `O=C([O-])/C=C1/CCC[C@H](/C=C/C(O)CCCCc2ccccc2)C1.[Na+]` (stereo in doubt; form 2), 0.5 µM; as for `O=C([O-])C[C@]1(O)CCC[C@H](/C=C/C(O)(CCCCc2ccccc2)CC(=O)O)C1.[Na+]` (some centres undefined), greater than 10 µM. On the same count and under the same terms, in the case of `CN(C)C(=O)C[C@]1(O)CCC[C@H](/C=C/C(F)CCCCc2ccccc2)C1` (stereo in doubt; 16 a) it was 2 µM; in that of `O=C([O-])/C=C1/CCC[C@H](/C=C/C(O)CCCCc2ccccc2)C1.[Na+]` (stereo in doubt; 10a), greater than 10 µM.

In assay [1], `CN(C)C(=O)C[C@]1(O)CCC[C@H](/C=C/C(C)(O)CCCCc2ccccc2)C1` (stereo in doubt; 15b) had an IC50 of 7 µM.

In assay [2], `CCCCCC(O)/C=C/[C@H]1CCC[C@](O)(CC(=O)[O-])C1.[Na+]` (stereo in doubt; 2d) had a pKB of 5.25. In addition, the half-maximal inhibitory concentration (IC50) in assay [1] stood at 10 µM. For the compound `O=C([O-])/C=C1\CCC[C@H](/C=C\C(O)CCCCc2ccccc2)C1.[Na+]` (some centres undefined), the IC50 in assay [1] was found to be 1.3 µM. Compound `O=C([O-])/C=C1/CCC[C@H](/C=C/C(O)CCCCc2ccccc2)C1.[Na+]` (stereo in doubt; form 1) returned an IC50 in assay [1] greater than 10 µM. In turn, `CCCCCC(O)/C=C/[C@H]1CCC[C@](O)(CC(=O)[O-])C1.[Na+]` (stereo in doubt; 2c) came in with a 50% inhibitory concentration (IC50) in assay [1] greater than 10 µM.

The compound `CN(C)OC(=O)/C=C1/CCC[C@H](/C=C/C(O)CCCCc2ccccc2)C1` (some centres undefined) yielded an IC50 in assay [1] of 7 µM.

`O=C([O-])C[C@]1(O)CCC[C@H](CCC(O)CCCCc2ccccc2)C1.[Na+]` (some centres undefined) returned an IC50 in assay [1] of 5.3 µM. `CCCCCC(O)/C=C/[C@H]1CCC[C@@](O)(CC(=O)[O-])C1.[Na+]` (stereo in doubt; 2b) displayed a pKB in assay [3] of 5.1. Besides, the IC50 in assay [1] came to 8 µM. In the case of `O=C([O-])C[C@]1(O)CCC[C@H](/C=C/C(O)CCCCc2ccccc2)C1.[Na+]` (stereo in doubt; 3b), the pKB in assay [3] is 6.57. In assay [1], this compound registered an IC50 of 0.8 µM. As for `CN(C)C(=O)C[C@]1(O)CCC[C@H](/C=C/[C@H](O)CCCCc2ccccc2)C1`, the IC50 in assay [1] is greater than 10 µM. Still for that read-out and setting: as for `CN(C)C(=O)C[C@]1(O)CCC[C@H](/C=C/C(C)(O)CCCCc2ccccc2)C1` (stereo in doubt; form 2), the figure is greater than 10 µM. `O=C([O-])C[C@@]1(O)CCC[C@H](/C=C/C(O)CCCCc2ccccc2)C1.[Na+]` (stereo in doubt; 3d) came in with a pKB in assay [3] of 6.31. The same compound had an IC50 in assay [1] of 1.5 µM.

The compound `CCCCCCCCC(O)/C=C/[C@H]1CCC[C@](O)(CC(=O)[O-])C1.[Na+]` (stereo in doubt; 4d) gave an IC50 in assay [1] of 2.5 µM. Compound `CN(C)C(=O)C[C@]1(O)CCC[C@H](/C=C/C(C)(O)CCCCc2ccccc2)C1` (stereo in doubt; form 1) returned an IC50 in assay [1] of 4.5 µM. The same measure, in the same setting: as for `CC(=O)OC(/C=C/[C@H]1CCC/C(=C/C(=O)N(C)C)C1)CCCCc1ccccc1` (some centres undefined), the figure is greater than 10 µM; as for `O=C([O-])C[C@]1(O)CCC[C@H](/C=C/C(O)CCCCc2ccccc2)C1.[Na+]` (stereo in doubt; 3a), greater than 10 µM. As to `CCCCCCCCC(O)/C=C/[C@H]1CCC[C@@](O)(CC(=O)[O-])C1.[Na+]` (stereo in doubt; 4a), in assay [1], the IC50 was greater than 10 µM. `CN(C)OC(=O)/C=C1/CCC[C@@H](/C=C/C(O)CCCCc2ccccc2)C1` (some centres undefined): the IC50 in assay [1] is 1 µM. For `CN(C)OC(=O)C[C@@]1(O)CCC[C@H](/C=C/C(O)CCCCc2ccccc2)C1` (some centres undefined), the pKB in assay [3] was found to be 6.91. This compound also yielded an IC50 in assay [1] of 0.08 µM. Turning to `CCCCCCCCC(O)/C=C/[C@H]1CCC[C@](O)(CC(=O)[O-])C1.[Na+]` (stereo in doubt; 4c), the IC50 in assay [1] came out at 4 µM. On to `CN(C)C(=O)C[C@]1(O)CCC[C@H](/C=C/[C@@H](O)CCCCc2ccccc2)C1`, for which the pKB in assay [3] came out at 7.5. The IC50 in assay [1] amounted to 0.04 µM. Take `CN(C)OC(=O)C[C@]1(O)CCC[C@H](/C=C/C(O)CCCCc2ccccc2)C1` (some centres undefined): the IC50 in assay [1] is greater than 10 µM.

The record behind these values is ChEMBL document CHEMBL1132545, “Synthesis and structure-activity relationships of new 1, 3-disubstituted cyclohexanes as structurally rigid leukotriene B(4) receptor antagonists” (J Med Chem, 1999).
